Assay results: ChEMBL document CHEMBL5724801, “EUbOPEN Chemogenomics Library - Multiplex” (2024)
Where “and” joins values, the source holds several entries; their conditions need not be identical. Equal values may be shown once.

How the values were obtained:
[1] = system: Fibroblast; test: Multiplex assay against human fibroblast; type: toxicity, cell-based
Method in brief: (§1)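 Cells stained live at seeding with Hoechst33342, BioTracker Green Microtubule Cytoskeleton Dye, MitoTracker Red and Annexin V Alexa Fluor 680 were imaged on a CQ1 microscope at 37°C and 5% CO2 after compound addition. Their classification by CellPathfinder machine-learning gating ran from Hoechst high-intensity objects versus normal cells, to healthy, pyknosed or fragmented nuclei among normal cells, to mitotic or apoptotic among pyknosed cells. Tubulin, mitochondrial-mass and membrane-permeability phenotypes are per cents of healthy-nucleus cells.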

[2] = system: U2OS; test: Multiplex assay against U2OS; type: toxicity, cell-based; conditions: human; method in brief: as §1
[3] = 12 h, 1 µM, compound concentration 1 uM
[4] = 12 h, 10 µM, compound concentration 10 uM
[5] = 24 h, 1 µM, compound concentration 1 uM
[6] = 24 h, 10 µM, compound concentration 10 uM
[7] = 48 h, 1 µM, compound concentration 1 uM
[8] = 48 h, 10 µM, compound concentration 10 uM

O=C(Nc1ccccc1Cl)c1cnc2ccc(C3CCNCC3)cn12.O=C(O)C(=O)O
Population Fragmented Nuclei (%) [1, 3]: 12.96% and 7.79%
Population Healthy Nuclei (%) [1, 3]: 60.19% and 75.41%
Population Hoechst High Intensity Objects (%) [1, 3]: 0%
Population Membrane Permeable-Phenotype (%) [1, 3]: 1.54% and 2.72%
Population Mitochondria Different-Phenotype (%) [1, 3]: 7.69% and 10.87%
Population Mitotic Cells (%) [1, 3]: 93.1% and 73.17%
Population Normal (%) [1, 3]: 100%
Population Pyknosed Nuclei (%) [1, 3]: 26.85% and 16.8%
Population Tubulin-Different-Phenotype (%) [1, 3]: 17.69% and 23.91%
Total Cell Count [1, 3]: 216 and 244
Population Apoptotic (%) [1, 4]: 16.33% and 20.48%
Population Healthy Nuclei (%) [1, 4]: 62.09% and 63.64%
Population Hoechst High Intensity Objects (%) [1, 4]: 0% and 0.43%
Population Membrane Permeable-Phenotype (%) [1, 4]: 4.42% and 7.48%
Population Mitochondria Different-Phenotype (%) [1, 4]: 17.7% and 21.09%
Population Mitotic Cells (%) [1, 4]: 83.67% and 79.52%
Population Normal (%) [1, 4]: 100% and 99.57%
Population Pyknosed Nuclei (%) [1, 4]: 26.92% and 35.93%
Population Tubulin-Different-Phenotype (%) [1, 4]: 40.71% and 57.82%
Total Cell Count [1, 4]: 182 and 232
Population Apoptotic (%) [1, 5]: 14.29% and 25.71%
Population Fragmented Nuclei (%) [1, 5]: 11.52% and 3.52%
Population Healthy Nuclei (%) [1, 5]: 72.35% and 81.06%
Population Hoechst High Intensity Objects (%) [1, 5]: 0%
Population Membrane Permeable-Phenotype (%) [1, 5]: 4.46% and 3.8%
Population Mitochondria Different-Phenotype (%) [1, 5]: 8.92% and 15.22%
Population Mitotic Cells (%) [1, 5]: 85.71% and 74.29%
Population Normal (%) [1, 5]: 100%
Population Pyknosed Nuclei (%) [1, 5]: 16.13% and 15.42%
Population Tubulin-Different-Phenotype (%) [1, 5]: 19.75% and 25.54%
Total Cell Count [1, 5]: 217 and 227
Population Apoptotic (%) [1, 6]: 35.29% and 37.66%
Population Healthy Nuclei (%) [1, 6]: 67.43% and 62.44%
Population Hoechst High Intensity Objects (%) [1, 6]: 0%
Population Membrane Permeable-Phenotype (%) [1, 6]: 6.78% and 10.53%
Population Mitochondria Different-Phenotype (%) [1, 6]: 28.81% and 18.05%
Population Mitotic Cells (%) [1, 6]: 64.71% and 62.34%
Population Normal (%) [1, 6]: 100%
Population Pyknosed Nuclei (%) [1, 6]: 19.43% and 36.15%
Population Tubulin-Different-Phenotype (%) [1, 6]: 49.15% and 60.9%
Total Cell Count [1, 6]: 175 and 213
Population Fragmented Nuclei (%) [1, 7]: 11.26% and 5.24%
Population Healthy Nuclei (%) [1, 7]: 79.73% and 81.22%
Population Hoechst High Intensity Objects (%) [1, 7]: 0%
Population Membrane Permeable-Phenotype (%) [1, 7]: 2.26% and 5.91%
Population Mitochondria Different-Phenotype (%) [1, 7]: 7.91% and 2.15%
Population Mitotic Cells (%) [1, 7]: 90% and 64.52%
Population Normal (%) [1, 7]: 100%
Population Pyknosed Nuclei (%) [1, 7]: 9.01% and 13.54%
Population Tubulin-Different-Phenotype (%) [1, 7]: 12.43% and 28.49%
Total Cell Count [1, 7]: 222 and 229
Population Apoptotic (%) [1, 8]: 33.33% and 60.38%
Population Fragmented Nuclei (%) [1, 8]: 10.9% and 1.94%
Population Healthy Nuclei (%) [1, 8]: 75.64% and 63.87%
Population Hoechst High Intensity Objects (%) [1, 8]: 0% and 0.64%
Population Mitochondria Different-Phenotype (%) [1, 8]: 13.56% and 16.16%
Population Mitotic Cells (%) [1, 8]: 66.67% and 39.62%
Population Normal (%) [1, 8]: 100% and 99.36%
Population Pyknosed Nuclei (%) [1, 8]: 13.46% and 34.19%
Population Tubulin-Different-Phenotype (%) [1, 8]: 50.85% and 74.75%
Total Cell Count [1, 8]: 156
Population Apoptotic (%) [2, 3]: 34.62% and 26.09%
Population Fragmented Nuclei (%) [2, 3]: 1.77% and 0.57%
Population Healthy Nuclei (%) [2, 3]: 86.73% and 86.21%
Population Hoechst High Intensity Objects (%) [2, 3]: 0%
Population Membrane Permeable-Phenotype (%) [2, 3]: 0.77% and 5.33%
Population Mitochondria Different-Phenotype (%) [2, 3]: 0% and 4%
Population Mitotic Cells (%) [2, 3]: 65.38% and 73.91%
Population Normal (%) [2, 3]: 100%
Population Pyknosed Nuclei (%) [2, 3]: 11.5% and 13.22%
Population Tubulin-Different-Phenotype (%) [2, 3]: 0.26% and 0.67%
Total Cell Count [2, 3]: 452 and 174
Population Apoptotic (%) [2, 4]: 36.51% and 44.74%
Population Fragmented Nuclei (%) [2, 4]: 2.48% and 4.95%
Population Healthy Nuclei (%) [2, 4]: 81.93% and 76.24%
Population Hoechst High Intensity Objects (%) [2, 4]: 0%
Population Membrane Permeable-Phenotype (%) [2, 4]: 2.42% and 7.79%
Population Mitochondria Different-Phenotype (%) [2, 4]: 0% and 9.09%
Population Mitotic Cells (%) [2, 4]: 63.49% and 55.26%
Population Normal (%) [2, 4]: 100%
Population Pyknosed Nuclei (%) [2, 4]: 15.59% and 18.81%
Population Tubulin-Different-Phenotype (%) [2, 4]: 5.14% and 3.25%
Total Cell Count [2, 4]: 404 and 202
Population Apoptotic (%) [2, 5]: 38.71% and 50%
Population Fragmented Nuclei (%) [2, 5]: 2.92% and 3.06%
Population Healthy Nuclei (%) [2, 5]: 81.98% and 83.84%
Population Hoechst High Intensity Objects (%) [2, 5]: 0%
Population Membrane Permeable-Phenotype (%) [2, 5]: 0.79% and 4.17%
Population Mitochondria Different-Phenotype (%) [2, 5]: 0% and 3.12%
Population Mitotic Cells (%) [2, 5]: 61.29% and 50%
Population Normal (%) [2, 5]: 100%
Population Pyknosed Nuclei (%) [2, 5]: 15.1% and 13.1%
